PMC9810445 (Biomolecules & Therapeutics, 2022)

Target: T1, CYP6A8 (Drosophila melanogaster, UniProt Q27593)
T1 sequence (Q27593 1-506): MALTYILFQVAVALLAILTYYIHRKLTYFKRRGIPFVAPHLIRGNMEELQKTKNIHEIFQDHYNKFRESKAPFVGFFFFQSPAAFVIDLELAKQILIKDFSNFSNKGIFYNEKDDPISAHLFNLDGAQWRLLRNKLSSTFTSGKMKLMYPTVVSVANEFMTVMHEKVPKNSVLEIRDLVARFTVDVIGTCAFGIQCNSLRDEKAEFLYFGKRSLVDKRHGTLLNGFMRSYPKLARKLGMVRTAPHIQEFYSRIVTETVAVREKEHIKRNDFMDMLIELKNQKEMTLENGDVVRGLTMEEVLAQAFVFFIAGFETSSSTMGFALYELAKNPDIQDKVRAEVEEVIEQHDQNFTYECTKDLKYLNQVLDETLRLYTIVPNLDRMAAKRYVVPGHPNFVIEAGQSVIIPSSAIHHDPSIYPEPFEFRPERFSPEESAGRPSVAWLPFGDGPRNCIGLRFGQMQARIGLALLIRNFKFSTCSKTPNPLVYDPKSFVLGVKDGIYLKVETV
Experiment: UV-visible spectral binding titration
Procedure, shortened: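 Recombinant C-terminally His6-tagged CYP6A8 was expressed in E. coli from pCW and purified by Ni2+-NTA chromatography. Enzyme was diluted to 1 µM in 100 mM potassium phosphate (pH 7.6) and split between sample and reference cuvettes. Fatty acid was added stepwise and 350–500 nm difference spectra were recorded. Kd was derived by plotting the peak-to-trough absorbance difference against ligand concentration.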

Point of comparison: `CCCCCCCCCCCC(=O)O` [lauric acid], Kd 28 ± 4 µM. Against it:
- CCCCCCCCCC(=O)O [capric acid] — 5.1-fold higher, 144 ± 20 µM
- CCCCCCCC(=O)O [octanoic acid] — 25-fold higher, 713 ± 46 µM
